What was measured:
[1] = test system: NCI-H322M; experiment: Cytotoxicity against human NCI-H322M cells assessed as reduction in measured protein incubated for 48 hrs by SRB assay; assay type: functional; details: read-out: LC50 (the source's name)
How it was run: (§1)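 Tested in the NCI-60 panel with a five-dose response curve, each value the mean of 2 experiments.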

[2] = biological target: Cytochrome P450 2B6 (Homo sapiens, UniProt P20813); experiment: Inhibition of CYP2B6 (unknown origin); assay type: ADME
[3] = biological target: T1, Epidermal growth factor receptor (Homo sapiens, UniProt P00533, L858R); experiment: Binding affinity to human partial length EGFR L858R mutant (R669 to V1011 residues) expressed in bacterial expression system under full equilibrating condition by scanKINETIC assay
How it was run: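 Binding kinetics are read from Kd values measured under four dose-response arms. Arm A is full equilibration. Arm B is equilibrate, then 3-fold dilution, then equilibrate. Arm C is partial equilibration. Arm D is predilution followed by full equilibration. Comparing the arms assesses reversibility of binding.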

[4] = biological target: Epidermal growth factor receptor (Homo sapiens, UniProt P00533, A750P/L747-E749DEL); experiment: Binding affinity to human partial length EGFR L747-E749del/A750P mutant expressed in bacterial expression system by KinomeScan assay
How it was run: (§2)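 Competition binding against an immobilized active-site-directed ligand. Bound kinase is quantified by qPCR of its DNA tag. Kd values come from duplicate 11-point dose-response curves.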

[5] = test system: MOLT-4; experiment: cells; assay type: functional; details: Homo sapiens, MOLT-4, 48 h
[6] = test system: MOLT-4; experiment: Cytotoxicity against human MOLT4 cells assessed as reduction in measured protein incubated for 48 hrs by SRB assay; assay type: functional; details: MOLT-4, 48 h, read-out: LC50 (the source's name); how it was run: as §1
[7] = test system: CCRF-CEM; experiment: cells; assay type: functional; details: Homo sapiens, 48 h
[8] = test system: A549; experiment: cells; assay type: functional; details: Homo sapiens, A549, 48 h
[9] = biological target: Epidermal growth factor receptor (Homo sapiens, UniProt P00533, S752-I759DEL); experiment: Binding affinity to human partial length EGFR S752-I759 deletion mutant expressed in bacterial expression system by KinomeScan assay; how it was run: as §2
[10] = test system: NCI-H460; experiment: cells; assay type: functional; details: Homo sapiens, NCI-H460, 48 h
[11] = biological target: Receptor tyrosine-protein kinase erbB-2 (Homo sapiens, UniProt P04626); experiment: Inhibition of probe binding to HER2 (unknown origin) using rabbit reticulate lysate system after 1 hr by luminescence assay
How it was run: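 Homogeneous competition binding in rabbit reticulocyte lysate with kinase expressed in the lysate. IC50 taken from a ten-point dose-response curve; value is the average of triplicate experiments.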

[12] = biological target: Epidermal growth factor receptor (Homo sapiens, UniProt P00533); experiment: Inhibition of probe binding to wild type EGFR (unknown origin) using rabbit reticulate lysate system after 1 hr by luminescence assay
[13] = biological target: Tyrosine-protein kinase ITK/TSK (Homo sapiens) (UniProt Q08881); experiment: Inhibition of probe binding to ITK (unknown origin) using rabbit reticulate lysate system at 250 nM after 1 hr by luminescence assay relative to control
[14] = biological target: Cytochrome P450 2C8 (Homo sapiens, UniProt P10632); experiment: Inhibition of CYP2C8 (unknown origin); assay type: ADME
[15] = biological target: Cytochrome P450 2C9 (Homo sapiens, UniProt P11712); experiment: Inhibition of CYP2C9 (unknown origin); assay type: ADME
[16] = test system: NCI-H460; experiment: Cytotoxicity against human NCI-H460 cells assessed as reduction in measured protein incubated for 48 hrs by SRB assay; assay type: functional; details: NCI-H460, 48 h, read-out: LC50 (the source's name); how it was run: as §1
[17] = biological target: Tyrosine-protein kinase Tec (Homo sapiens) (UniProt P42680); experiment: Inhibition of probe binding to TEC (unknown origin) using rabbit reticulate lysate system at 250 nM after 1 hr by luminescence assay relative to control
[18] = Half life in rat hepatocytes; assay type: ADME, cell-based, Hepatocyte
[19] = biological target: Cytochrome P450 1A2 (Homo sapiens, UniProt P05177); experiment: Inhibition of CYP1A2 (unknown origin); assay type: ADME
[20] = biological target: Epidermal growth factor receptor (Homo sapiens, UniProt P00533, L858R/T790M); experiment: Inhibition of human partial length EGFR L858R/T790M mutant (R669 to V1011 residues) expressed in mammalian expression system by competition binding assay based KinomeScan assay; how it was run: as §2
[21] = biological target: Epidermal growth factor receptor (Homo sapiens, UniProt P00533, E746-A750DEL); experiment: Binding affinity to human partial length EGFR E746-A750 deletion mutant expressed in bacterial expression system by KinomeScan assay; how it was run: as §2
[22] = biological target: Cytoplasmic tyrosine-protein kinase BMX (Homo sapiens) (UniProt P51813); experiment: Inhibition of probe binding to BMX (unknown origin) using rabbit reticulate lysate system at 250 nM after 1 hr by luminescence assay relative to control
[23] = biological target: Epidermal growth factor receptor (Homo sapiens, UniProt P00533, L747-S752DEL/P753S); experiment: Binding affinity to human partial length EGFR L747-S752del/P753S mutant expressed in bacterial expression system by KinomeScan assay; how it was run: as §2
[24] = biological target: Cytochrome P450 3A4 (Homo sapiens, UniProt P08684); experiment: Inhibition of CYP3A4 (unknown origin); assay type: ADME
[25] = biological target: Tyrosine-protein kinase BTK (Homo sapiens) (UniProt Q06187); experiment: Inhibition of probe binding to BTK (unknown origin) using rabbit reticulate lysate system at 250 nM after 1 hr by luminescence assay relative to control
[26] = Half life in human liver microsomes; assay type: ADME, Microsome
[27] = test system: NCI-H322M; experiment: Therapeutic index, ratio of LC50 for human NCI-H322M cells to GI50 for human NCI-H322M cells; assay type: functional
How it was run: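 NCI-60 panel screen using five-dose response curves, each value an average of 2 experiments. […] The therapeutic index is calculated as LC50/GI50 for the same cell line.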

[28] = biological target: Epidermal growth factor receptor (Homo sapiens, UniProt P00533, L861Q); experiment: Binding affinity to human partial length EGFR L861Q mutant (R669 to V1011 residues) expressed in bacterial expression system by KinomeScan assay; how it was run: as §2
[29] = biological target: Epidermal growth factor receptor (Homo sapiens, UniProt P00533, L747-T751DEL); experiment: Binding affinity to human partial length EGFR L747-T751del/Sins mutant expressed in bacterial expression system by KinomeScan assay; how it was run: as §2
[30] = biological target: T1, Epidermal growth factor receptor; experiment: Binding affinity to human partial length EGFR L858R mutant (R669 to V1011 residues) expressed in bacterial expression system by kinomescan assay
How it was run: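 Competition binding against an immobilized active-site-directed ligand; bound kinase quantified by qPCR of its DNA tag. Kd taken from duplicate 11-point dose-response curves.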

[31] = biological target: Cytochrome P450 2D6 (Homo sapiens, UniProt P10635); experiment: Inhibition of CYP2D6 (unknown origin); assay type: ADME
[32] = biological target: Cytochrome P450 2C19 (Homo sapiens, UniProt P33261); experiment: Inhibition of CYP2C19 (unknown origin); assay type: ADME

T1 sequence (P00533 25-1210 L858R limits assumed): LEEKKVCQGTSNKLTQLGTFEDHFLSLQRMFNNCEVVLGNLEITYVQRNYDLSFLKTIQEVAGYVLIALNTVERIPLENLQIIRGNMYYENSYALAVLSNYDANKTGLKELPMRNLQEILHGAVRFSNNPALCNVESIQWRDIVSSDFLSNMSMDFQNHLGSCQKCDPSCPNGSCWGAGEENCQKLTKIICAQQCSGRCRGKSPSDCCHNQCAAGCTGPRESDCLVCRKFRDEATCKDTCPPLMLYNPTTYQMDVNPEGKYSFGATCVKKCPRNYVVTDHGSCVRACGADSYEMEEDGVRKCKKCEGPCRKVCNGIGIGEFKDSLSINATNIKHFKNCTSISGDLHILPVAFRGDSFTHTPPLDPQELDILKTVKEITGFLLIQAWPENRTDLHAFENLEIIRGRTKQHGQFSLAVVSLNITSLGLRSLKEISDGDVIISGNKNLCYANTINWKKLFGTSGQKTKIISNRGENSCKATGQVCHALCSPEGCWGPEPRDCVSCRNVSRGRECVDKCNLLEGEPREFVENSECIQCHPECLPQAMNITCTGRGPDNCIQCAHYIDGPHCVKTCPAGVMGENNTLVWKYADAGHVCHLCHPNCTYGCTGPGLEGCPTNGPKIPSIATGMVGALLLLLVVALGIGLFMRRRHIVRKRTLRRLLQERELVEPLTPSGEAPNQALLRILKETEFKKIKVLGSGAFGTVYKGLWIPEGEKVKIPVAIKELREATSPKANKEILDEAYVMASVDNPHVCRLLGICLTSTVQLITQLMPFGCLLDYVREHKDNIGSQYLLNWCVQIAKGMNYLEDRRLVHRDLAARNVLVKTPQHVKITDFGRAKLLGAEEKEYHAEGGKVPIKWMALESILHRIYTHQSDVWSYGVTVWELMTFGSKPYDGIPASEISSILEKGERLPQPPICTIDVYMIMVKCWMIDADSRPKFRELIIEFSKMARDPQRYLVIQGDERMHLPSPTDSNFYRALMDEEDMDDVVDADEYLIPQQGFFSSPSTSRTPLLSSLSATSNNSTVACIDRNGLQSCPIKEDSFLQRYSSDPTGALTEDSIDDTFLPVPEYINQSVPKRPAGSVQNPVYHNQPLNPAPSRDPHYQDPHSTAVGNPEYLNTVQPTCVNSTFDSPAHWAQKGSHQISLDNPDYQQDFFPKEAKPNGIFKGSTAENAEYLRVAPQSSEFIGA
Cytochrome P450 3A4, sequence (P08684 whole entry): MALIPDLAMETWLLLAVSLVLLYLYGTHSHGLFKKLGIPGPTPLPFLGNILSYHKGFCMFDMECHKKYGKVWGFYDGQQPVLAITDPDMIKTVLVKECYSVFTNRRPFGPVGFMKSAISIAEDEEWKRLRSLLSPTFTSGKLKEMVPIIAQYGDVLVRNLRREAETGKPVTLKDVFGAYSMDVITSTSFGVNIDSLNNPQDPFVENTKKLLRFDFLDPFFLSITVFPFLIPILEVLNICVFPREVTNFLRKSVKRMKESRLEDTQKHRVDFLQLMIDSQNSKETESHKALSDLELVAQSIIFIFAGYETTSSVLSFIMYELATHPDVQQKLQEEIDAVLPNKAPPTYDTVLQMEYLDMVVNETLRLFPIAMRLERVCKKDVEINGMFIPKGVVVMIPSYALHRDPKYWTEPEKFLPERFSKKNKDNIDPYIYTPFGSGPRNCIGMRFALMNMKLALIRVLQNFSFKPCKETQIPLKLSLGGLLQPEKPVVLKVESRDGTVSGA
Tyrosine-protein kinase ITK/TSK (Homo sapiens), sequence (Q08881 whole entry): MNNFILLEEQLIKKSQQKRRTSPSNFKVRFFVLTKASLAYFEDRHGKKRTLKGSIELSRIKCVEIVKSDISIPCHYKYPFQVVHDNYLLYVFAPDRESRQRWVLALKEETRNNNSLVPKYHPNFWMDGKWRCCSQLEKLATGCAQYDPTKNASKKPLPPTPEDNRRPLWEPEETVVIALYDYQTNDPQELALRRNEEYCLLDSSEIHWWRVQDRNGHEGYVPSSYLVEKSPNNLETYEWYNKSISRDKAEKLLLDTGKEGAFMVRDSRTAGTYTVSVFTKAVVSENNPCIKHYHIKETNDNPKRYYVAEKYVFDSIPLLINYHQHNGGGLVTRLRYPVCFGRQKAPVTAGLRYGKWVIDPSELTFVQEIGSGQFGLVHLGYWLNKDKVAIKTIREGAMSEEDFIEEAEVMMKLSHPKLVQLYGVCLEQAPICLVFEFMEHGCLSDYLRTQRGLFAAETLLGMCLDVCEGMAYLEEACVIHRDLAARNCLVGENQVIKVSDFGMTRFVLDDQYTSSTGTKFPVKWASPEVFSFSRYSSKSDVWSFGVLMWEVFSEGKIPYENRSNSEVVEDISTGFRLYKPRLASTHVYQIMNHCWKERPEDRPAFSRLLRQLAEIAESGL
Epidermal growth factor receptor (Homo sapiens, UniProt P00533, L747-S752DEL/P753S), sequence (P00533 whole entry L747-S752del/P753S, looked up): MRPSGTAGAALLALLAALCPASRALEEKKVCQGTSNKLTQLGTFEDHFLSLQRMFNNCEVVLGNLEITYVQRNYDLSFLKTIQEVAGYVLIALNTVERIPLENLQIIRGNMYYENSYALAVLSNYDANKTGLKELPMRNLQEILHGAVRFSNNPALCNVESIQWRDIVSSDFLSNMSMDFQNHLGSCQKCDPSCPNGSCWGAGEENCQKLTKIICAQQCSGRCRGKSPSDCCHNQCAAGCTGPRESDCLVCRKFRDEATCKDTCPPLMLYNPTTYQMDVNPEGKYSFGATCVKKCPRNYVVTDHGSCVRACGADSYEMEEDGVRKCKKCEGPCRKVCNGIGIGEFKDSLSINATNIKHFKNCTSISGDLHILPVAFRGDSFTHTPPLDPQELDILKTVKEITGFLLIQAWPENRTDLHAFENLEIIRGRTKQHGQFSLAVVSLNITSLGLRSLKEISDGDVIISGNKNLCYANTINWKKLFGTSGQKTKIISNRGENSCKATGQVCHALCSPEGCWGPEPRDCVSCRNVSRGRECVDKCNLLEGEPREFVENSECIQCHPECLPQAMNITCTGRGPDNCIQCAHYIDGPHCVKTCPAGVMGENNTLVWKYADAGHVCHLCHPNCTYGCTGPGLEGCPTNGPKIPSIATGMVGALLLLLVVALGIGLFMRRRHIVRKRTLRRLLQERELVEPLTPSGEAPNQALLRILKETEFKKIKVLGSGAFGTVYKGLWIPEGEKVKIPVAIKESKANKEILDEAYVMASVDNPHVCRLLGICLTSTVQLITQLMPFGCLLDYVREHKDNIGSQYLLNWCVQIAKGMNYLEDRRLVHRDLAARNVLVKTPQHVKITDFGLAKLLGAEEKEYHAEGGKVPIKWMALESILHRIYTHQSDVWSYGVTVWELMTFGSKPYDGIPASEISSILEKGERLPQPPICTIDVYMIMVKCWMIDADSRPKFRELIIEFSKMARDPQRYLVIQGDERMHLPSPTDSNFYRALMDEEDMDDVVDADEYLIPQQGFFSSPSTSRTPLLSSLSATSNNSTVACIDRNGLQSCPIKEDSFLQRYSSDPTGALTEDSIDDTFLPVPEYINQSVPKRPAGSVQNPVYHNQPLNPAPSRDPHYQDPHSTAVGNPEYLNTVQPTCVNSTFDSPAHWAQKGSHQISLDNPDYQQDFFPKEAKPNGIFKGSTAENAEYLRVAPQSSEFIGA
Epidermal growth factor receptor (Homo sapiens, UniProt P00533, L747-T751DEL), sequence (P00533 whole entry L747-T751del, looked up, the tested form may be a part): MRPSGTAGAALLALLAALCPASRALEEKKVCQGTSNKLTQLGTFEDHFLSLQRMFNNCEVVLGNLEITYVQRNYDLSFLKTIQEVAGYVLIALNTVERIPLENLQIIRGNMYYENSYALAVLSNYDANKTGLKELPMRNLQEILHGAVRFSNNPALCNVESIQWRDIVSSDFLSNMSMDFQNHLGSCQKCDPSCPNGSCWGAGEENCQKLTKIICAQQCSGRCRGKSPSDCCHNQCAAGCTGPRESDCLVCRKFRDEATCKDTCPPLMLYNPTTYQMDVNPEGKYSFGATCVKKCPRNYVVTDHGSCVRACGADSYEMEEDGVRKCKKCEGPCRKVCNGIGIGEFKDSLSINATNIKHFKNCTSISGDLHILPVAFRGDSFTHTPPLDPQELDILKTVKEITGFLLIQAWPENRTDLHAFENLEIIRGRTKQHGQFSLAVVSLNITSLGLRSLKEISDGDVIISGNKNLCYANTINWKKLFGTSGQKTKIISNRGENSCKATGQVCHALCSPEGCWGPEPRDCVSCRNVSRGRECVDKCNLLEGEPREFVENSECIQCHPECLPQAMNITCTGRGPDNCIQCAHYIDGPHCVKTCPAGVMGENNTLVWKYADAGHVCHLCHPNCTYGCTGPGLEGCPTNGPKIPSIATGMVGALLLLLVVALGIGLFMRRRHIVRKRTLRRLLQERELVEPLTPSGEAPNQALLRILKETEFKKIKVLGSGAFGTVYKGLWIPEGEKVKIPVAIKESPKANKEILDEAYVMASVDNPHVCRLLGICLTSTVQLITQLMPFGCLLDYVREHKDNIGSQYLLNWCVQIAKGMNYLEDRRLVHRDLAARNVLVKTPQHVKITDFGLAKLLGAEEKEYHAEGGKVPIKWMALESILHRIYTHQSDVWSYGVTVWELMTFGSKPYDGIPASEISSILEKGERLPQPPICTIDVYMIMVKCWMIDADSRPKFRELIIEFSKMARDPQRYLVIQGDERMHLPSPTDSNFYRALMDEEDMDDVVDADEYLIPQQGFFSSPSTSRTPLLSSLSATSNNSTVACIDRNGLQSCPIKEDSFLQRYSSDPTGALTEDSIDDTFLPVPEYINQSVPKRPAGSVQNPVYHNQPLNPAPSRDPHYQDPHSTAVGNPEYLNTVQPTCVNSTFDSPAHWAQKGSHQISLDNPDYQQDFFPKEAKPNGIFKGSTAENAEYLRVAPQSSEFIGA

## CCOc1cc2ncc(C#N)c(Nc3ccc(OCc4cccc(F)c4)c(Cl)c3)c2cc1NC(=O)CC1CCSS1 (configuration not stated)
[1]
  CC50: > 25 µM
[2]
  IC50: > 50 µM
[3]
  Kd: 0.0096 µM
[4]
  Kd: 0.0079 µM
[5]
  GI50: 0.16 µM
[6]
  CC50: > 25 µM
[7]
  GI50: 0.15 µM
[8]
  GI50: 0.54 µM
[9]
  Kd: 0.01 µM
[10]
  GI50: 0.47 µM
[11]
  IC50: 0.16 µM
[12]
  IC50: 0.12 µM
[13]
  inhibition: 0%
[14]
  IC50: > 50 µM
[15]
  IC50: > 50 µM
[16]
  CC50: 1.95 µM
[17]
  inhibition: 20%
[18]
  half-life: 0.893 h
[19]
  IC50: > 50 µM
[20]
  Kd: 10 µM
[21]
  Kd: 0.048 µM
[22]
  inhibition: 10%
[23]
  Kd: 0.012 µM
[24]
  IC50: > 50 µM
[25]
  inhibition: 0%
[26]
  half-life: 1.43 h
[27]
  TI: >41.5
[28]
  Kd: 0.0048 µM
[29]
  Kd: 0.013 µM
[30]
  Kd: 0.0096 µM
[31]
  IC50: > 50 µM
[32]
  IC50: > 50 µM
